This is an account of results in ChEMBL document CHEMBL1154770, “Betulinic acid derivatives as human immunodeficiency virus type 2 (HIV-2) inhibitors” (J Med Chem, 2009).

pIC50: −log10 of the molar value. Active and inactive are the calls of the source. No cut-off for these calls is given here.

In data set [1] the test system is Human immunodeficiency virus 1. As to the kind of experiment: Antiviral activity against HIV1 NL4-3 infected in human TZM-b1 cells assessed as reduction in luciferase activity after 2 days by luciferase reporter gene assay. Type of data set: functional, cell-based. Particulars: Human immunodeficiency virus 1, NL4-3, TZM-b1, 48 h. An outline of the steps: (§1)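 Single-round infection of TZM-bl cells with 200 TCID50 of virus in the presence of graded compound concentrations. After 2 days, the medium was removed and Bright Glo reagent was added to read luciferase luminescence (RLU). IC50 is the concentration giving 50% reduction of luciferase activity relative to virus control wells.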
A general note: In a reporter assay the amount or activity of a reporter protein is the signal.

The nature of data set [2]: Antiviral activity against HIV2 KR X3 infected in human TZM-b1 cells assessed as reduction in luciferase activity after 2 days by luciferase reporter gene assay. Type of data set: functional, cell-based, Human immunodeficiency virus type 2 (isolate KR). Conditions: Human immunodeficiency virus 2, X3, TZM-b1, 48 h. An outline of the steps: as §1
The nature of data set [3]: Cytotoxicity against human TZM-b1 cells after 2 days. Type of data set: cell-based. Particulars: read-out: TC50.
Data set [4] is described as follows: Selectivity index, ratio of TC50 for human TZM-b1 cells to IC50 for HIV1 NL4-3 infected in human TZM-b1 cells. Type of data set: toxicity, cell-based. Conditions: TZM-b1 cells infected with HIV1 NL4-3, read-out: Selectivity Index. The method in brief: (§2)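 TC50 from 2-day CytoTox-Glo viability assay of compound-treated TZM-bl cells, divided by IC50 from single-round TZM-bl infection (200 TCID50 HIV-1 NL4-3 or HIV-2 KR.X3, 2-day luciferase read, 50% RLU reduction versus virus control).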

Data set [5] is described as follows: Selectivity index, ratio of TC50 for human TZM-b1 cells to IC50 for HIV2 KR X3 infected in human TZM-b1 cells. Type of data set: toxicity, cell-based. Conditions: TZM-b1 cells infected with HIV2 KR X3, read-out: Selectivity Index. The method in brief:
as §2

Data set [6] in a line: Ratio of IC50 for HIV2 KR X3 infected in human TZM-b1 cells to IC50 for HIV1 NL4-3 infected in human TZM-b1 cells. Type of data set: functional. The method in brief: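 IC50s from single-round TZM-bl infection with 200 TCID50 HIV-1 NL4-3 or HIV-2 KR.X3, graded compound concentrations, 2-day luciferase (Bright Glo) read-out; IC50 = 50% RLU reduction versus virus control; ratio of HIV-2 to HIV-1 IC50.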

The test system of data set [7] is HIV-1 NL4-3 (human immunodeficiency virus 1). The data set is described as follows: Antiviral activity against HIV1 NL4-3 infected in human TZM-b1 cells after 2 days by luciferase reporter gene assay. Particulars: Human immunodeficiency virus 1, NL4-3, TZM-b1, 48 h.
Data set [8] relates to TZM-b1. As to the kind of experiment: Antiviral activity against HIV2 KR X3 harboring V3 loop of HIV1 YU-2 infected in human TZM-b1 cells after 2 days by luciferase reporter gene assay. Type of data set: functional, cell-based. Conditions: Human immunodeficiency virus type 2 (isolate KR). An outline of the steps:
as §1

Data set [9] relates to TZM-b1. As to the kind of experiment: Inhibition of HIV1 YU-2 gp120 V3 loop assessed as inhibition of HIV2 KR X3 replication in human TZM-b1 cells. Type of data set: cell-based. Particulars: Human immunodeficiency virus type 1 (isolate YU2). The method in brief: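 Single-round infection of TZM-bl cells with 200 TCID50 of HIV-2 KR.X3 chimera carrying the HIV-1 YU2 V3 loop (KR.X3-YU2/V3), in presence of graded compound concentrations. After 2 days medium removed, Bright Glo added, luciferase luminescence read; IC50 = concentration halving RLU versus virus-control wells.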

Data set [10] has as its system TZM-b1. The data set is described as follows: Antiviral activity against HIV2 KR X3 infected in human TZM-b1 cells after 2 days by luciferase reporter gene assay. Type of data set: functional, cell-based. Conditions: Human immunodeficiency virus type 2 (isolate KR). The method in brief: as §1

`C=C(C)[C@@H]1CC[C@]2(C(=O)NCCCCCCC(=O)NCC(=O)O)CC[C@]3(C)[C@H](CC[C@@H]4[C@@]5(C)CC[C@H](O)C(C)(C)[C@@H]5CC[C@]43C)[C@@H]12`: the pIC50 (as a rule, the IC50 on a negative log10 scale, so that one unit is a factor of ten) is 5.39 in data set [1] and 6.38 in data set [2]. Further, the CC50 at 48 h in data set [3] is greater than 63 µM.

In the case of `C=C(C)[C@@H]1CC[C@]2(C(=O)NCCCCC(=O)NCC(=O)O)CC[C@]3(C)[C@H](CC[C@@H]4[C@@]5(C)CC[C@H](O)C(C)(C)[C@@H]5CC[C@]43C)[C@@H]12`, the negative logarithm of the IC50 (pIC50) in data set [2] was 5.59. Also, the selectivity ratio in data set [4] is less than 2. Also, in data set [3], the CC50 at 48 h is greater than 65 µM.

For the compound `C=C(C)[C@@H]1CC[C@]2(C(=O)NCCCCCNC(C)=O)CC[C@]3(C)[C@H](CC[C@@H]4[C@@]5(C)CC[C@H](O)C(C)(C)[C@@H]5CC[C@]43C)[C@@H]12`, the selectivity ratio in [4] and in data set [5] was less than 2 in each case. For the same compound, in data set [3], the CC50 at 48 h turned out to be 13.9 µM.

Regarding `C=C(C)[C@@H]1CC[C@]2(C(=O)NCCCCCCCCNC(C)=O)CC[C@]3(C)[C@H](CC[C@@H]4[C@@]5(C)CC[C@H](O)C(C)(C)[C@@H]5CC[C@]43C)[C@@H]12`, the pIC50 in data set [1] was 6.85. Also, the CC50 at 48 h in [3] was greater than 64 µM. For the same compound, in data set [5], the selectivity ratio is less than 2.

Consider `C=C(C)[C@@H]1CC[C@]2(C(=O)NCCCCCCCC(=O)NC(CC(C)C)[C@H](O)CC(=O)O)CC[C@]3(C)[C@H](CC[C@@H]4[C@@]5(C)CC[C@H](O)C(C)(C)[C@@H]5CC[C@]43C)[C@@H]12` (single isomer, unassigned), for which the figures for the pIC50 in [1] and in data set [2] were 7.38 and 5.54, respectively. Besides, in data set [6], the “Ratio IC50” value is reported as 70. The CC50 at 48 h in data set [3] was 33.2 µM.

In the case of `C=C(C)[C@@H]1CC[C@]2(C(=O)NCCCCCCCC(=O)O)CC[C@]3(C)[C@H](CC[C@@H]4[C@@]5(C)CC[C@H](O)C(C)(C)[C@@H]5CC[C@]43C)[C@@H]12`, in data set [1], the pIC50 is 6.08. In addition, the CC50 at 48 h in data set [3] came to 34.2 µM. The selectivity ratio in [5] was less than 2.

In the case of `C=C(C)[C@@H]1CC[C@]2(C(=O)NCCCCCCNC(C)=O)CC[C@]3(C)[C@H](CC[C@@H]4[C@@]5(C)CC[C@H](O)C(C)(C)[C@@H]5CC[C@]43C)[C@@H]12`, the pIC50 in [1] and in [7] was 7.57 throughout. Further, the CC50 at 48 h in [3] turned out to be 48.1 µM. Further, the selectivity ratio in data set [5] was less than 2.

Regarding `C=C(C)[C@@H]1CC[C@]2(C(=O)NCCCCCC(=O)N[C@@H](Cc3ccc(O)cc3)C(=O)O)CC[C@]3(C)[C@H](CC[C@@H]4[C@@]5(C)CC[C@H](O)C(C)(C)[C@@H]5CC[C@]43C)[C@@H]12`, the pIC50 in data set [2] is 6.64. For the same compound, in [4], the selectivity ratio was less than 2. Moreover, the CC50 at 48 h in data set [3] was determined as 54.6 µM.

`C=C(C)[C@@H]1CC[C@]2(C(=O)NCCCCCC(=O)O)CC[C@]3(C)[C@H](CC[C@@H]4[C@@]5(C)CC[C@H](O)C(C)(C)[C@@H]5CC[C@]43C)[C@@H]12`: the results for the pIC50 in [1] and in data set [2] were 5.70 and 6.82, respectively. Moreover, the CC50 at 48 h in data set [3] is greater than 70 µM.

Regarding `C=C(C)[C@@H]1CC[C@]2(C(=O)NCCCCCC(=O)N[C@@H](C)C(=O)O)CC[C@]3(C)[C@H](CC[C@@H]4[C@@]5(C)CC[C@H](O)C(C)(C)[C@@H]5CC[C@]43C)[C@@H]12`, the pIC50 in data set [1] was 4.31; in data set [2], 6.43. Moreover, in data set [3], the CC50 at 48 h was greater than 63 µM.

With `C=C(C)[C@@H]1CC[C@]2(C(=O)NCCCCC(=O)O)CC[C@]3(C)[C@H](CC[C@@H]4[C@@]5(C)CC[C@H](O)C(C)(C)[C@@H]5CC[C@]43C)[C@@H]12`, the pIC50 in [1] is 4.48; in data set [2], 6.77. Further, the CC50 at 48 h in data set [3] was greater than 72 µM.

As to `C=C(C)[C@@H]1CC[C@]2(C(=O)O)CC[C@]3(C)[C@H](CC[C@@H]4[C@@]5(C)CC[C@H](OC(=O)CC(C)(C)C(=O)O)C(C)(C)[C@@H]5CC[C@]43C)[C@@H]12` [BEVIRIMAT], the pIC50 in data set [1] was 6.89. In [3], the CC50 at 48 h is greater than 30 µM. Further, the selectivity ratio in data set [5] is less than 2.

With `Cc1cn([C@H]2C[C@H](N=[N+]=[N-])[C@@H](CO)O2)c(=O)[nH]c1=O` [ZIDOVUDINE], the pIC50 in data set [2] is 7.16.

Regarding `C=C(C)[C@@H]1CC[C@]2(C(=O)NCCCC(=O)O)CC[C@]3(C)[C@H](CC[C@@H]4[C@@]5(C)CC[C@H](O)C(C)(C)[C@@H]5CC[C@]43C)[C@@H]12`, the negative logarithm of the IC50 (pIC50) in data set [2] was 5.55. In data set [4], the selectivity ratio was less than 2. For the same compound, in [3], the CC50 at 48 h is 31.2 µM.

Take `C=C(C)[C@@H]1CC[C@]2(C(=O)NCCCC(=O)NCC(=O)O)CC[C@]3(C)[C@H](CC[C@@H]4[C@@]5(C)CC[C@H](O)C(C)(C)[C@@H]5CC[C@]43C)[C@@H]12`: the pIC50 in data set [2] was 5.43. Further, the selectivity ratio in data set [4] is less than 2. For the same compound, in data set [3], the CC50 at 48 h is greater than 67 µM.

For the compound `C=C(C)[C@@H]1CC[C@]2(C(=O)NCCCCCC(=O)N3CCC[C@H]3C(=O)O)CC[C@]3(C)[C@H](CC[C@@H]4[C@@]5(C)CC[C@H](O)C(C)(C)[C@@H]5CC[C@]43C)[C@@H]12`, the negative-log IC50 (pIC50) was 4.29 in data set [1] and 6.20 in [2]. Besides, in data set [3], the CC50 at 48 h is greater than 60 µM.

Regarding `C=C(C)[C@@H]1CC[C@]2(C(=O)O)CC[C@]3(C)[C@H](CC[C@@H]4[C@@]5(C)CC[C@H](O)C(C)(C)[C@@H]5CC[C@]43C)[C@@H]12` [BETULINIC ACID], the selectivity ratio in data set [4] and in data set [5] was less than 2 throughout. Further, the CC50 at 48 h in data set [3] is greater than 80 µM.

With `C=C(C)[C@@H]1CC[C@]2(C(=O)NCCCCCCCNC(C)=O)CC[C@]3(C)[C@H](CC[C@@H]4[C@@]5(C)CC[C@H](O)C(C)(C)[C@@H]5CC[C@]43C)[C@@H]12`, the negative logarithm of the IC50 (pIC50) in data set [1] and in data set [7] was 7.42 throughout. Moreover, the CC50 at 48 h in [3] is greater than 66 µM. Further, the selectivity ratio in data set [5] was less than 2.

In the case of `C=C(C)[C@@H]1CC[C@]2(C(=O)NCCCCCCC(=O)O)CC[C@]3(C)[C@H](CC[C@@H]4[C@@]5(C)CC[C@H](O)C(C)(C)[C@@H]5CC[C@]43C)[C@@H]12`, the pIC50 in data set [1] was 4.95; in data set [2] it was 5.35. Also, in [3], the CC50 at 48 h was 36.2 µM.

As for `C=C(C)[C@@H]1CC[C@]2(C(=O)NCCCCCC(=O)NCC(=O)O)CC[C@]3(C)[C@H](CC[C@@H]4[C@@]5(C)CC[C@H](O)C(C)(C)[C@@H]5CC[C@]43C)[C@@H]12`, the values for the pIC50 in data set [1], in [2] and in [7] were 4.46, 6.46 and 6.46, respectively. Also, the CC50 at 48 h in data set [3] is greater than 64 µM. For the same compound, the Activity entry with TZM-b1 [8] and with TZM-b1 [10] was “Dose-dependent effect” in each case. For the same compound, in the data set on TZM-b1 [9], the result was Active.

On to `C=C(C)[C@@H]1CC[C@]2(C(=O)NCCCCCCNC(=O)CC(=O)O)CC[C@]3(C)[C@H](CC[C@@H]4[C@@]5(C)CC[C@H](O)C(C)(C)[C@@H]5CC[C@]43C)[C@@H]12`, for which, in data set [1], the pIC50 is 6.36. For the same compound, the CC50 at 48 h in [3] worked out at 34.6 µM. Also, the selectivity ratio in [5] is less than 2.

As for `C=C(C)[C@@H]1CC[C@]2(C(=O)NCCCCCCCC(=O)NCC(=O)O)CC[C@]3(C)[C@H](CC[C@@H]4[C@@]5(C)CC[C@H](O)C(C)(C)[C@@H]5CC[C@]43C)[C@@H]12`, the pIC50 in data set [1] was 6.92; in data set [2], 6.19. Moreover, the CC50 at 48 h in [3] worked out at 15.8 µM.

As for `C=C(C)[C@@H]1CC[C@]2(C(=O)NCCCCCC(=O)NCC(=O)NCC(=O)O)CC[C@]3(C)[C@H](CC[C@@H]4[C@@]5(C)CC[C@H](O)C(C)(C)[C@@H]5CC[C@]43C)[C@@H]12`, the pIC50 in data set [1] is less than 4.24; in data set [2], 5.77. Besides, the CC50 at 48 h in data set [3] was greater than 58 µM.
